How the values were obtained:
Cavia porcellus [1] = species: Cavia porcellus; assay: Evaluated for its potency in Guinea pig trachea (GPT) spirals in the presence of increasing concentrations; assay type: functional; settings: Cavia porcellus, Trachea
Summary of the method: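 Guinea pig tracheal spirals contracted by U-46,619 in cumulative dose-response curves, repeated with increasing antagonist concentrations; Kb from analysis of the rightward shift.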

Bos taurus [2] = species: Bos taurus; assay: Evaluated for its specificity by inhibition of 6-keto-PGF1-alpha and arachidonic acid (substrate) biosynthesis, enzyme source is Bovine Aorta; assay type: functional
Summary of the method: (§1)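 Microsomal enzyme preparations from human platelet, bovine seminal vesicles or bovine aorta, given arachidonic acid or PGH2 as substrate. Products measured: TxB2, PGE2 or 6-keto-PGF1α. IC50 reported.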

Homo sapiens [3] = species: Homo sapiens; assay: Evaluated for its specificity by inhibition of PGE-2 and PGH-2 (substrate) biosynthesis, enzyme source is human platelets.; assay type: functional; summary of the method: as §1
Cavia porcellus [4] = assay: Evaluated for the percent inhibition of arachidonate-induced hypertension resulting in decreases in blood pressure at 3 min after dosing (0.1 mg/kg iv) in anesthetized guinea pig.; assay type: functional
Summary of the method: (§2)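 Anesthetized guinea pig dosed iv with antagonist at 0.1 mg/kg (some at 1.0 mg/kg). Arachidonic acid 0.5 mg/kg iv given as challenge 3 or 60 min later. Airway resistance, dynamic compliance and blood pressure recorded; percent inhibition of each response.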

Cavia porcellus [5] = assay: Evaluated for the percent inhibition of arachidonate-induced air-way resistance at 3 min after dosing (0.1 mg/kg iv) in anesthetized guinea pig.; assay type: functional; summary of the method: as §2
Thromboxane A2 receptor = target: T1, Thromboxane A2 receptor (Homo sapiens, UniProt P21731); assay: Binding affinity was determined from the inhibition of [3H]-SQ 29,548 binding to Thromboxane A2 receptor in human platelet membranes.; assay type: cell membranes
T1 sequence (P21731 whole entry): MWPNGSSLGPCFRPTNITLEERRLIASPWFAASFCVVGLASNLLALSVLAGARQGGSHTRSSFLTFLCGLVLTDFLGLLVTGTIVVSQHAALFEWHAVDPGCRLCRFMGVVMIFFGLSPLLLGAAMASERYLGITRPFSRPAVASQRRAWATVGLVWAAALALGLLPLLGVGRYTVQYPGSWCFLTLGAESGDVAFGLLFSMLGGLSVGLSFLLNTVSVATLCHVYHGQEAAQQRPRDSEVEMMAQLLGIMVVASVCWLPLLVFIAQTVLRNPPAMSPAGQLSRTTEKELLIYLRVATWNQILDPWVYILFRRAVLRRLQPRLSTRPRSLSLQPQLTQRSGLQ
Summary of the method: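 Radioligand binding to human platelet membranes with [5,6-3H2]-SQ 29,548 as tracer; Kd derived from inhibition of specific binding.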

Cavia porcellus [6] = assay: Evaluated for the percent inhibition of arachidonate-induced dynamic compliance at 60 min after dosing (0.1 mg/kg iv) in anesthetized guinea pig.; assay type: functional; summary of the method: as §2
Cavia porcellus [7] = assay: Evaluated for the percent inhibition of arachidonate-induced hypertension resulting in decreases in blood pressure at 60 min after dosing (0.1 mg/kg iv) in anesthetized guinea pig.; assay type: functional; summary of the method: as §2
Homo sapiens [8] = species: Homo sapiens; assay: Evaluated for its specificity by inhibition of TXB2 and arachidonic acid (substrate) biosynthesis, enzyme source is human platelets.; assay type: functional; settings: read-out: I50; summary of the method: as §1
Homo sapiens [9] = species: Homo sapiens; assay: Evaluated for its specificity by inhibition of PGE-2 and arachidonic acid (substrate) biosynthesis, enzyme source is human platelets.; assay type: functional; summary of the method: as §1
Bos taurus [10] = species: Bos taurus; assay: Evaluated for its specificity by inhibition of PGE-2 and arachidonic acid (substrate) biosynthesis, enzyme source is Bovine seminal Vesicles; assay type: functional; summary of the method: as §1
Homo sapiens [11] = species: Homo sapiens; assay: Evaluated for its specificity to inhibit the aggregation of human platelets induced by Collagen at concentration of 10 ug/mL; assay type: functional; settings: read-out: I50
Summary of the method: (§3)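 Human platelet aggregation with agonist ADP 20 μM, collagen 10 or 20 μg/mL, or epinephrine 10 μM (primary and secondary phases scored separately); I50 reported.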

Homo sapiens [12] = species: Homo sapiens; assay: Evaluated for its specificity to inhibit the aggregation of human platelets induced by U-46,619 at concentration of 10 uM; assay type: functional; settings: read-out: I50
Summary of the method: (§4)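 Human PRP aggregation induced by U-46,619 (11,9-epoxymethano-PGH2, stable PGH2/TxA2 mimic) at 5 or 10 μM; I50 reported. Values are single determinations unless otherwise noted.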

Homo sapiens [13] = species: Homo sapiens; assay: Evaluated for its specificity to inhibit the aggregation of human platelets induced by Epinephrine(2 degree phase) at concentration of 10 uM; assay type: functional; settings: read-out: I50; summary of the method: as §3
Homo sapiens [14] = species: Homo sapiens; assay: Evaluated for its specificity by inhibition of TXB2 and PGH-2 (substrate) biosynthesis, enzyme source is human platelets.; assay type: functional; summary of the method: as §1
Cavia porcellus [15] = assay: Evaluated for the percent inhibition of arachidonate-induced dynamic compliance at 3 min after dosing (0.1 mg/kg iv) in anesthetized guinea pig.; assay type: functional; summary of the method: as §2
Homo sapiens [16] = species: Homo sapiens; assay: Evaluated for ability to inhibit platelet aggregation of human platelet-rich plasma (PRP) induced by 11.9-epoxymethano-PGH2.; assay type: functional; settings: Homo sapiens, Plasma; read-out: I50; summary of the method: as §4
Homo sapiens [17] = species: Homo sapiens; assay: Evaluated for its specificity to inhibit the aggregation of human platelets induced by Epinephrine(1 degree phase) at concentration of 10 uM; assay type: functional; settings: read-out: I50; summary of the method: as §3
Bos taurus [18] = species: Bos taurus; assay: Evaluated for its specificity by inhibition of 6-keto-PGF1-alpha and PGH-2 (substrate) biosynthesis, enzyme source is Bovine Aorta; assay type: functional; summary of the method: as §1
Cavia porcellus [19] = assay: Evaluated for the percent inhibition of arachidonate-induced air-way resistance at 60 min after dosing (0.1 mg/kg iv) in anesthetized guinea pig.; assay type: functional; summary of the method: as §2
Homo sapiens [20] = species: Homo sapiens; assay: Evaluated for its specificity to inhibit the aggregation of human platelets induced by U-46,619 at concentration of 5 uM; assay type: functional; settings: read-out: I50; summary of the method: as §4
Homo sapiens [21] = species: Homo sapiens; assay: Evaluated for its specificity to inhibit the aggregation of human platelets induced by Collagen at concentration of 20 ug/mL; assay type: functional; settings: read-out: I50; summary of the method: as §3
Homo sapiens [22] = species: Homo sapiens; assay: Ability to inhibit platelet aggregation of human platelet-rich plasma (PRP) induced by 800 uM of AA-IPA (arachidonic acid); assay type: functional; settings: Homo sapiens, Plasma; read-out: I50
Summary of the method: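 Human platelet-rich plasma; aggregation triggered by arachidonic acid at 800 μM. Test acids were also checked against ADP (20 μM)-induced aggregation. I50 taken as the concentration inhibiting aggregation.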

Rattus norvegicus = species: Rattus norvegicus; assay: Evaluated for its potency Rat aorta (RA) strips in the presence of increasing concentrations; assay type: functional
Summary of the method: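 Rat aortic strips contracted by U-46,619 in cumulative dose-response curves, repeated with increasing antagonist concentrations; Kb from analysis of the rightward shift.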

Homo sapiens [23] = species: Homo sapiens; assay: Evaluated for its specificity to inhibit the aggregation of human platelets induced by ADP at concentration of 20 uM; assay type: functional; settings: read-out: I50; summary of the method: as §3

- IC50 (Bos taurus [2]): > 1000 µM
- IC50 (Homo sapiens [3]): > 1000 µM
- Kd (Thromboxane A2 receptor): 0.0496 µM
- IC50 (Homo sapiens [8]): > 1000 µM
- IC50 (Homo sapiens [9]): > 1000 µM
- IC50 (Bos taurus [10]): > 1000 µM
- IC50 (Homo sapiens [11]): 0.19 µM
- IC50 (Homo sapiens [12]): 0.24 µM
- IC50 (Homo sapiens [13]): 0.04 µM
- IC50 (Homo sapiens [14]): > 1000 µM
- IC50 (Homo sapiens [16]): 0.24 µM
- IC50 (Homo sapiens [17]): > 1000 µM
- IC50 (Bos taurus [18]): > 1000 µM
- IC50 (Homo sapiens [20]): 0.22 µM
- IC50 (Homo sapiens [21]): 0.56 µM
- IC50 (Homo sapiens [22]): 0.18 µM
- IC50 (Homo sapiens [23]): > 1000 µM
Compound: CCCCCCCC(=O)NCC(=O)NCC1C2CCC(O2)C1C/C=C/CCCC(=O)O (single isomer, unassigned; (-))
- Kb (Cavia porcellus [1]): 0.003 µM
- Inhibition (Cavia porcellus [4]): 195%
- Inhibition (Cavia porcellus [5]): 96%
- Inhibition (Cavia porcellus [6]): 22%
- Inhibition (Cavia porcellus [7]): 90%
- Inhibition (Cavia porcellus [15]): 86%
- Inhibition (Cavia porcellus [19]): 23%
- Kb (Rattus norvegicus): 0.0088 µM
